Results collected from several papers.
Protocols differ between the studies behind these lines.
Target: Tyrosine-protein kinase CSK (CSK, Homo sapiens, UniProt P41240)

| Compound | test | test system | conditions | measurement | result |
| --- | --- | --- | --- | --- | --- |
| CN1CC(Oc2cnc(C#N)cc2-c2ccn3nc(NC(=O)C4CC4)cc3c2)C1 | enzyme activity, inhibitor |  | 1 µM | inhibition | -11% |
| FC(F)(F)Oc1cccc(-c2cnc3ccc(-c4ccncc4)nn23)c1 | enzyme activity, inhibitor, radiometric |  | 1 µM | activity vs control | 97% |
| O=C1c2ccccc2-c2n[nH]c3cccc1c23 | enzyme activity, inhibitor |  | 0.5 µM | activity vs control | 95.6% |
| CCCOc1ccc([C@@H]2[C@@H](C(=O)O)[C@H](c3ccc4c(c3)OCO4)CN2CC(=O)Nc2c(CC)cccc2CC)cc1 | cell-free assay, competition with immobilised ligand |  | 1 µM | remaining binding | 91% |
| Oc1ccc(-c2nc(-c3ccncc3)c(-c3ccc(F)cc3)[nH]2)cc1 | enzyme activity, inhibitor |  | 0.5 µM | remaining activity | 93.7% |
| Nc1nc(Nc2ccccc2)sc1C(=O)c1c(F)cccc1F | enzyme activity, inhibitor |  | 10 µM | remaining activity | 90% |
| Cc1cnc(NC2CCOCC2)nc1-n1cnc(C(=O)NC(CN)c2cc(F)cc(Cl)c2)c1 (stereo not drawn) | enzyme activity, inhibitor, radiometric |  | 1 µM | remaining activity | 110% |
| CNC(=O)Nc1ccc2c(c1)[C@@]1(CC2)OC(=O)N(CC(=O)N(Cc2ccc(F)cc2)[C@@H](C)C(F)(F)F)C1=O | cell-free assay, competition with immobilised ligand |  | 1 µM | remaining binding | 100% |
| CS(=O)(=O)CCNCc1ccc(-c2ccc3ncnc(Nc4ccc(OCc5cccc(F)c5)c(Cl)c4)c3c2)o1 | enzyme activity, inhibitor |  | 0.5 µM | remaining activity | 106% |
| Cc1c[nH]c2nccc(Oc3c(F)cc(Nc4cc(Cl)nc(N)n4)cc3F)c12 | cell-free assay, competition with immobilised ligand |  | 0.1 µM | remaining binding | 87% |
| CC(C)(O)[C@H]1CC[C@H](Nc2ccc3ncc(-c4cccc(C(F)(F)F)c4)n3n2)CC1 | enzyme activity, inhibitor |  | 1 µM | remaining activity | 95.3% |
| Nc1nc(NC2CCCCC2)sc1C(=O)c1ccccc1 | enzyme activity, inhibitor |  | 10 µM | remaining activity | 95% |
| Cc1ccc(C(=O)Nc2ccc(CN3CCN(C)CC3)c(C(F)(F)F)c2)cc1C#Cc1cnc2cccnn12 | enzyme activity, inhibitor |  | 23.5 nM | remaining activity | 15% |
| COc1cc2ncnc(Nc3ccc(Oc4ccccc4)c(C)c3C)c2cc1OC | enzyme activity, inhibitor |  | 1 µM | inhibition | 49% |
| Cn1c(=O)n(-c2ccc(C(C)(C)C#N)cc2)c2c3cc(-c4cnc5ccccc5c4)ccc3ncc21 | enzyme activity, inhibitor |  | 10 µM | remaining activity | 100% |
| Cc1ccc(C(=O)NCc2ccsc2)cc1C#Cc1cn(C(C)C)c2ncnc(N)c12 | enzyme activity, inhibitor |  | 1 µM | activity vs control | 26% |
| COc1cc(Nc2cnc(C#N)c(O[C@H](C)CN(C)C)n2)ncc1-c1cnn(C)c1 | enzyme activity, inhibitor, radiometric |  | 1 µM | remaining activity | 83% |

| Compound | test | test system | conditions | measurement | result |
| --- | --- | --- | --- | --- | --- |
| CCN(CC)CCNC(=O)c1c(C)[nH]c(/C=C2\C(=O)Nc3ccc(F)cc32)c1C | enzyme activity, inhibitor |  | 10 µM | inhibition | 10% |
| Cn1nc(C(F)(F)F)cc1-c1cnc(N2CCc3cc(S(=O)(=O)Nc4c(F)cc(Cl)cc4F)cc(N4CCCC4=O)c32)nc1 | cell-free assay, competition with immobilised ligand |  | 1 µM | remaining binding | 93% |
| O=C(Nc1cnn(-c2csc(C(=O)NC3COC3)c2)c1)Nc1c(F)cccc1Cl | enzyme activity, inhibitor |  | 5 µM | remaining activity | 97.5% |
| N#CCCc1ccc2c(c1)-c1[nH]c3ccc([N+](=O)[O-])cc3c1CC(=O)N2 | cell-free assay |  | 0.5 µM | remaining signal | 96.3% |
| Cn1nc(C(=O)NCc2ccc(C(=O)O)cc2)cc1-c1ccc2[nH]ccc2c1 | cell-free assay, competition with immobilised ligand |  | 0.1 µM | remaining binding | 94% |
| CNc1cc(Oc2cc(C(=O)Nc3cc(N4CCN(C)CC4)cc(C(F)(F)F)c3)ccc2C)ncn1 | target engagement in cells, inhibitor, chemoproteomics | Huh-7 | 1 µM | inhibition | -15% |
| Cc1ccc(NC(=O)c2ccc(C)c(C(F)(F)F)c2)cc1C#Cc1nn(C2CCC(O)CC2)c2ncnc(N)c12 (stereo not drawn) | cell-free assay, inhibitor |  | 10 µM | remaining signal | -1% |
| Cc1ccc(Nc2nccc(N(C)c3ccc4c(C)n(C)nc4c3)n2)cc1S(N)(=O)=O | enzyme activity, inhibitor |  | 10 µM | inhibition | 24% |
| CNC(=O)c1ccc(Nc2ncc(C(F)(F)F)c(NCc3nccnc3N(C)S(C)(=O)=O)n2)cc1 | cell-free assay, competition with immobilised ligand |  | 0.1 µM | remaining binding | 100% |
| CC(C)(C)c1nc2c(s1)c1nc(N)ncc1c1ccc(NS(=O)(=O)c3c(F)cccc3F)c(F)c12 | enzyme activity, inhibitor, radiometric |  | 1 µM | remaining activity | 87% |
| CS(=O)(=O)Nc1cccc(-c2csc(NC(=O)CSc3nc4nccnc4c(=O)n3CCc3ccccc3)n2)c1 | enzyme activity, inhibitor |  | 10 µM | inhibition | 4% |
| Oc1cccc(-c2nc(N3CCOCC3)c3oc4ncccc4c3n2)c1 | enzyme activity, inhibitor |  | 10 µM | remaining activity | 101% |
| CN(C)C(=O)Cn1cc(-c2nc([C@@](C)(c3ccc(-c4cnc(N)nc4)cc3)C3CC3)no2)cn1 | cell-free assay, competition with immobilised ligand |  | 1 µM | remaining binding | 100% |
| CC/C(=N\NC(=O)NCc1cccc(O)c1)c1ccc(O)c(C)c1O | enzyme activity, inhibitor |  | 0.1 µM | inhibition | -4.9% |
| Cn1cc(Cl)c2c(Oc3c(F)cc(Nc4cc(Cl)nc(N)n4)cc3F)ccnc21 | cell-free assay, competition with immobilised ligand |  | 0.1 µM | remaining binding | 100% |
| CNC(=O)c1cc(Oc2ccc(NC(=O)Nc3ccc(Cl)c(C(F)(F)F)c3)cc2)ccn1 | enzyme activity, inhibitor |  | 10 µM | inhibition | 22% |
